Screening results (PubChem)
NPY-Y2 PAM-ag = NPY-Y2 potentiators or agonists, primary screen, cell-based. 220,000 compounds, 0.45% hits. cells expressing NPY-Y2, potentiator/agonist read-out. activation, % at 3.6 µM; in the data active means activation above about 27%;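 further: cells stimulated with NPY near EC25 plus isoproterenol at EC100; 0% = vehicle plus submaximal agonist and 100% = vehicle plus saturating agonist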
EP2 antag = human EP2 receptor antagonists, primary screen, TR-FRET cAMP, C6 glioma cells; Prostaglandin E2 receptor EP2 subtype (Homo sapiens), P43116; C6 glioma cells expressing human EP2; cells stimulated with saturating PGE2; inhibition, % at 25 µM; 260,000 compounds, 0.52% hits;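 active means percent inhibition above 40 after rounding to a whole number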;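 further: rat C6 glioma host cells with rolipram phosphodiesterase inhibitor present; the protocol text gives 20 µM as final concentration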
Target sequence (P43116 whole entry, looked up): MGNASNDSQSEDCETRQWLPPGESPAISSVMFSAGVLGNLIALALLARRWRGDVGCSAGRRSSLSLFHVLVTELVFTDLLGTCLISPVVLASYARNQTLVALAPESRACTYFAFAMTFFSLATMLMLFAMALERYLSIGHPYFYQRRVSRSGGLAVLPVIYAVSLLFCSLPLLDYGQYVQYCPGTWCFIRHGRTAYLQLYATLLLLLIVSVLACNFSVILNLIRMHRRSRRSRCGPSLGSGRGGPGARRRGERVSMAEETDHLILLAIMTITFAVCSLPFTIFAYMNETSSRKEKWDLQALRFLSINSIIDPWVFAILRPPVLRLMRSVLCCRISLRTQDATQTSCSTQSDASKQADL
NPY1 pot ag = NPY-Y1 receptor potentiators or agonists, primary screen, cell-based; Neuropeptide Y receptor type 1 (Homo sapiens), P25929; NPY-Y1 expressing cells, potentiator/agonist activation; activation, % at 3.6 µM; 220,000 compounds, 0.37% hits; AID 1304, 2008; in the data active means activation above about 33%, passing the limit was not always enough;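 further: cells stimulated with NPY at EC10 then isoproterenol at EC100; 0% = low agonist plus stimulus and 100% = saturating agonist plus stimulus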
NPY-Y1 antag = NPY-Y1 receptor antagonists, primary screen, cell-based; Neuropeptide Y receptor type 1 (Homo sapiens), P25929; 200,000 compounds, 1% hits; HEK293-CNG Y1 cells, membrane potential fluorescence; NPY at EC95, then isoproterenol; inhibition, % at 3.6 µM;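 active means inhibition above the campaign mean inhibition of all tested compounds plus 3 SD, cut at about 20% in these data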;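 further: 0% = DMSO wells given NPY plus isoproterenol and 100% = isoproterenol alone without NPY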
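Benchmarks – high control isoproterenol alone, low control NPY with isoproterenol · Material – HEK293 Y1/CNG channel cell line · Times – dye 3 h, compound 60 min room temperature, stimulation 45 min · Probe or stimulus – NPY (25 nM), isoproterenol (1 µM), Ro 20-1724 (25 µM) · Evaluation – % inhibition of NPY effect · Signal – fluorescence, membrane potential probe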
NPY Y2 blocker = NPY-Y2 receptor antagonists, primary screen, cell-based; 140,000 compounds, 0.99% hits; inhibition, % at 2.7 µM; Neuropeptide Y receptor type 2 (Homo sapiens), P49146; NPY-Y2 expressing cells, antagonist mode; in the data active means inhibition above about 17%;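 further: 0% = vehicle with agonist challenge and 100% = reference antagonist with challenge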
EP2 modulator = EP2 receptor modulators, cAMP readout, primary screen, cell-based, HTRF cAMP, PGE2 stimulation. Prostaglandin E2 receptor EP2 subtype (Homo sapiens), P43116. EP2-expressing cells, cAMP HTRF FRET, PGE2 co-stimulation. induction, % at 25 µM. 260,000 compounds, 0.83% hits. AID 940, 2007;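 active means compounds whose cAMP rise, as percent of the full-agonist control response, exceeds 60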;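 further: rat C6 glioma line stably carrying human EP2 under a CMV promoter; the protocol text gives 20 µM as final concentration; 100% = response of wells given 1 µM PGE2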
* = called active by the depositor; . = no result given. An excerpt weighted towards active compounds, which were near 2.8% of everything screened.

SMILES	NPY-Y2 PAM-ag	EP2 antag	NPY1 pot ag	NPY-Y1 antag	NPY Y2 blocker	EP2 modulator
c1ccc(-c2nn3c(C4CCCCC4)nnc3s2)nc1	3	22	-3	0	4	-14
CCN(CC)S(=O)(=O)c1ccc(C)c(NC(=O)c2cc(C)oc2C)c1	-5	4	15	20*	.	-25
COc1cc(NC(=O)CN2CCN(c3ccccc3F)CC2)cc(OC)c1	2	9	-10	0	3	-18
O=C(O)CCC(=O)Nc1ccc(N2CCCCC2)cc1	.	8	.	.	.	13
Cc1c(Cl)cc(C(C)(C)C)c(O)c1Cc1c(C)c(Cl)cc(C(C)(C)C)c1O	.	47*	.	.	.	5
COc1ccc(C(=O)NN(C)c2nc(-c3ccccc3)nnc2C(F)(F)F)cc1	-1	.	2	5	5	5
O=c1c2c(-c3cccs3)csc2[nH]c(=S)n1-c1ccccc1	-3	66*	7	-1	3	-1
O=C(CSc1ncnc2sc3c(c12)CCCC3)c1ccccc1	-6	24	-22	-3	2	21
Cc1cc(C)c2c(=O)n(CC(=O)Nc3ccc(Cl)cc3)sc2n1	13	98*	14	.	.	-79
Cc1nc2c3cc(Cl)ccc3n(CCN3CCCCC3)c2s1	-32	3	-19	25*	33*	7
COc1cc(CC(=O)N2CC=C(c3ccc(C)o3)CC2)cc(OC)c1OC	.	.	.	.	.	-56
Cc1cc(Cl)ccc1NC(=O)CSc1nnc(Cc2cccs2)n1Cc1ccco1	-16	3	-17	23*	21*	25
CCOC(=O)CSc1nc2cc(S(=O)(=O)Nc3ccccc3OC)ccc2o1	45*	9	70*	-2	-1	-13
COc1ccc(-c2csc(NC(=O)c3ccccc3NS(=O)(=O)c3ccc(F)c(F)c3)n2)cc1	94*	24	70*	3	.	-23
O=C(Nc1nnc(-c2ccccc2Cl)o1)c1nc2ccccc2s1	-22	91*	-35	10	11	-61
CS(=O)(=O)N1CCC(C(=O)N2CCC(n3nnc(-c4ccc(F)cc4)n3)CC2)CC1	.	7	.	.	.	-2
COc1ccc(Nc2nc(N3CCCC3)nc3ccccc23)c(OC)c1	-24	25	-49	27*	21*	-15
CCc1nn(CC(=O)NC(C)C)c(=O)c2cc3ccsc3n12	.	.	.	.	.	-53
OCC1(CCc2ccccc2)CCN(Cc2cc(Cl)ccc2O)CC1	-33	6	-34	19	.	-64
COc1ccc(C)cc1NC(=O)CSc1nnc(-c2ccncc2)n1C	.	12	.	.	.	2
NCOC(=O)Cc1ccc(Br)cc1	.	54*	.	.	.	10
COc1cc(NS(=O)(=O)c2ccc(Nc3nc(-c4cccc([N+](=O)[O-])c4)cs3)cc2)nc(OC)n1	5	45*	7	-10	0	-67
COc1cc2sc(N)nc2cc1Cl	.	12	.	.	.	-77
CN(C)c1ccc(N=Nc2ccccc2C(=O)OCC(=O)NCC2CCCCC2)cc1	54*	4	59*	-13	-5	-22
CC1CN(CC(O)COC(c2ccccc2)c2ccccc2)CC(C)O1 (stereo not drawn)	5	5	-12	5	3	5
SMILES	NPY-Y2 PAM-ag	EP2 antag	NPY1 pot ag	NPY-Y1 antag	NPY Y2 blocker	EP2 modulator
Cc1ccc(/C=C/C(=O)NC(=S)Nc2ccc(S(=O)(=O)Nc3nccs3)cc2)cc1	.	31	.	.	.	-129
Nc1sc2c(c1C(=O)c1ccc(Br)cc1)CCC2	.	9	.	.	.	78*
Cc1cc(C(=O)CCl)c(C)n1CCc1ccc(Cl)cc1	91*	5	63*	-4	.	-47
CCCC(c1cc(C(C)(C)C)c(O)cc1C)c1cc(C(C)(C)C)c(O)cc1C	.	64*	.	.	.	26
O=C(O)C(Cc1ccccc1)N1C(=O)/C(=C/c2cccc3ccccc23)SC1=S (stereo not drawn)	-22	11	-55	10	20*	21
Cc1ccc(-n2nnnc2-c2cccc(C)c2)cc1	4	4	0	3	.	32
CCC(c1nnnn1C(C)(C)CC)N1CCN(c2ccc(F)cc2)CC1 (stereo not drawn)	.	9	.	.	.	-33
CCOP(=O)(OCC)c1nc(-c2ccccc2Cl)oc1N1CCOCC1	-7	8	13	3	.	6
CC1=CC(=O)c2ccccc2C1=O	1	46*	2	-3	1	-40
CCN(CC)CCCNC(=S)N(CCO)Cc1cc2cc(C)c(C)cc2[nH]c1=O	.	13	.	.	.	-19
COc1ccc(CN2CCC(CO)(Cc3ccccc3)CC2)cc1Cn1cccn1	-25	10	-17	21*	.	2
COc1ccccc1NC(=O)CN1C(=O)C(C)(C)Oc2ccc(C(=O)NC3CCCC3)cc21	.	8	.	.	.	31
CCCCNC(=O)c1onc(CSc2ccccc2CC)c1C(=O)O	-51	23	-22	21*	14	-5
O=C(c1cccs1)N1N=C(c2ccc(O)cc2)CC1c1ccccc1 (stereo not drawn)	8	10	13	-3	8	65*
Cc1cccc2c1NC(=O)C2(c1ccc(O)cc1)c1ccc(O)cc1	-14	12	-39	116*	114*	12
CCn1c(=O)c(C(=O)NNC(C)=O)c(O)c2ccccc21	.	3	.	.	.	-29
CC(C)c1ccc2nc(SCC(=O)Nc3ccccc3Br)c(C#N)cc2c1	.	13	.	.	.	28
ClC(=Nc1cccc2ccccc12)N(c1ccccc1)c1ccccc1	.	40*	.	.	.	38
COc1ccc2cc1Oc1ccc(cc1)C[C@H]1c3cc(c(OC)cc3CCN1C)Oc1c(OC)c(OC)cc3c1[C@@H](C2)N(C)CC3	.	59*	.	.	.	-12
CC1CCN(CC(=O)Nc2sc3c(c2C(N)=O)CCCC3)CC1	.	11	.	.	.	-34
O=C(Nc1cc(Cl)cc(Cl)c1)C(c1ccccc1)N1CCCCC1 (stereo not drawn)	-3	0	-32	30*	20*	3
CCc1nc(N2CCN(Cc3ccc4c(c3)OCO4)CC2)c2oc3ccccc3c2n1	-45	3	-103	26*	21*	-1
O=C(C(Cc1ccccc1)N1C(=O)c2ccccc2C1=O)N1CCc2ccccc21 (stereo not drawn)	11	6	-29	-1	2	64*
O=C(O)c1c(-c2nccc3ccccc23)[nH]c(-c2ccccc2)c1S(=O)(=O)O	.	75*	.	.	.	20
